Assay results pooled from the literature.
Compare with care: the assays were run in different laboratories.
Organism: Trypanosoma cruzi
Read-out: parasite growth
Setting: intracellular, amastigote

Compound	technique	cells	strain	time	measurement	value
COc1ccc(Nc2nc(-c3ccco3)nc3ccccc23)cc1	imaging	U2OS			IC50	11.4 µM
O=C(N[C@@H](Cc1ccccc1)C(=O)c1cn(COCc2ccccc2)nn1)[C@H](Cc1ccccc1)NC(=O)N1CCOCC1			TULAHUEN		IC50	32.2 µM
O=C(N[C@H](Cc1c[nH]c2ccccc12)C(=O)Nc1ccncc1)c1ccc(-c2cc(F)ccc2F)cc1F	imaging	C2C12		72 h	EC50	0.0013 µM
COc1ccc(Nc2nc(-c3ccncc3)nc3ccccc23)cc1	imaging	U2OS			IC50	24.5 µM
O=C(Cn1ccnc1[N+](=O)[O-])NCc1ccccc1			TULAHUEN	6 days	EC90	1.64 µM
COC(=O)c1ccc(NCc2cncn2Cc2ccccc2[N+](=O)[O-])cc1-c1ccccc1		mouse Fibroblast			EC50	0.1 to 1 µM
c1ccc(C2CCN(c3nc(-c4ccco4)nc4ccccc34)C2)nc1 (stereo not shown)	imaging	U2OS			IC50	50 µM
Cc1ccc2nc(-c3ccc(F)c(F)c3)c(CN3CCC(Cc4ccccc4)CC3)n2c1			TULAHUEN	6 days	EC90	4.7 µM
O=C(N[C@@H](Cc1ccccc1)C(=O)c1nccs1)[C@H](Cc1ccccc1)NC(=O)N1CCOCC1			TULAHUEN		IC50	31.7 µM
COC(=O)c1ccc(NCc2cncn2Cc2ccccc2Cl)cc1-c1ccccc1		mouse Fibroblast			EC50	0.1 to 1 µM
